Compounds with a hit are over-represented: about 0.79% of the library has one in this group of screens.
mIAP inh: mouse IAP inhibition; purified mouse IAP, CDP-Star luminescence, 30 min; inhibition, % at 10 µM; 0.2% of 330,000 active;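 active = inhibition of at least 40% at 10 µM in the primary screen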;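 also: plate controls were DMSO with enzyme for no effect and no enzyme wells for full effect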
mIAP activ: increases mouse intestinal alkaline phosphatase activity | 0.24% of 330,000 active | muIAP, CDP-Star luminescence, 30 min; active compounds read high; 1 = vehicle-only enzyme signal, 0 = enzyme-free wells | activation factor at 10 µM;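 active = activation factor of at least 2 at 20 µM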
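also added = chemiluminescent substrate CDP-Star | test system = mouse IAP enzyme | signal = chemiluminescence readout | compound = DMSO-dissolved test compounds | incubation = 30 min at room temperature | benchmarks = DMSO wells, no-enzyme wells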
bIAP inhibitor: blocks bovine intestinal alkaline phosphatase activity; purified bovine IAP, CDP-star luminescence, 30 min; 190,000 tested, under 10 active; inhibition, % at 20 µM;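 active = over 50% inhibition of intestinal alkaline phosphatase at 20 µM in the single-dose screen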
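System: Purified bovine intestinal alkaline phosphatase (IAP) enzyme | Input: IAP diluted 1/65,000,000 in the well | Also added: CDP-star chemiluminescent phosphatase substrate, 30 µM final | Dosing: 20 µM single dose | Times: Enzyme reaction for 30 min at room temperature | Detection: Luminescence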
hIAP act: human IAP activation | 0.16% of 330,000 active | P09923 | activation factor at 10 µM | purified human IAP, CDP-Star luminescence, 30 min; active compounds read high; 1 = vehicle-only enzyme, 0 = enzyme-free background;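 active = activation factor of the enzyme at least 2-fold when tested at 20 µM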
Target sequence (P09923 whole entry, looked up): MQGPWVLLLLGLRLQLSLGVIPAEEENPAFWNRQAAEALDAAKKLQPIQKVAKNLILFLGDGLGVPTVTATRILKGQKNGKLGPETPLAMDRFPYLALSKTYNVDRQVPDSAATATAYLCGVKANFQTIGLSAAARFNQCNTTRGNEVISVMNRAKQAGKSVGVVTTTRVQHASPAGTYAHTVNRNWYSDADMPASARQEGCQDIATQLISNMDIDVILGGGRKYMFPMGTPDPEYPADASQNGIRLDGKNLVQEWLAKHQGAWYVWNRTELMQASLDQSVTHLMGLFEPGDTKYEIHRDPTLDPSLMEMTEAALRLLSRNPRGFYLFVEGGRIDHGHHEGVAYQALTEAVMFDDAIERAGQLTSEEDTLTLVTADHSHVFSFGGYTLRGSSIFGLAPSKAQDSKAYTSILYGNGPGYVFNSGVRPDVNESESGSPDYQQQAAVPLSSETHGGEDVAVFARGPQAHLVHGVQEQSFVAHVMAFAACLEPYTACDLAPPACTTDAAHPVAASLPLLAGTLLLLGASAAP
bIAP activator: intestinal alkaline phosphatase (bovine) activation; purified bovine IAP, CDP-star luminescence, 30 min; active compounds read high; fold of DMSO-control signal, blank-subtracted; activation factor at 20 µM; 0.17% of 200,000 active;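 active = activation factor of 2 or more at 20 µM, a signal rise over negative controls twice the positive control's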
hIAP inh: human IAP inhibition; P09923; purified IAP, CDP-Star luminescence, 30 min; inhibition, % at 10 µM; 0.12% of 330,000 active; AID 2544;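 active = inhibition reaching a set limit with compound at 10 µM in the primary screen, cut at about 35% in these data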;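 also: plate controls were DMSO wells with enzyme for no effect and no-enzyme buffer wells for full effect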
Active calls of the source: *.

C#CCOCCOCCOCCNc1nc(N2CCOCC2)nc(N2CCN(C(=O)[C@H]([C@@H](C)CC)n3cc(CCCN=C(N)N)nn3)CC2)n1 was read as mIAP inh -16.0, mIAP activ 1.16, bIAP inhibitor 6.9, hIAP act 0.953, bIAP activator 0.9 and hIAP inh 4.7.
N#Cc1sc2nc(-c3ccccc3)cc(-c3ccco3)c2c1N was read as mIAP inh 48.1*, mIAP activ 0.519, bIAP inhibitor 11.3, hIAP act 0.959, bIAP activator 0.9 and hIAP inh 4.1.
`COC(=O)Cc1coc2cc(OC)ccc12` gave mIAP inh 2.6, mIAP activ 0.974, hIAP act 0.974 and hIAP inh 2.6.
Cc1c(Cl)cccc1NC(=O)c1ncn[nH]1 was read as mIAP inh 4.1, mIAP activ 0.959, hIAP act 0.888 and hIAP inh 11.2.
Screening Cc1cccc(NC(=S)NC(C)CCc2ccccc2)c1 (configuration not stated) returned mIAP inh -117.2, mIAP activ 2.17*, bIAP inhibitor 37.6, hIAP act 1.08, bIAP activator 0.6 and hIAP inh -7.8.
For O=C(Nc1ccccc1)Nc1cccc(C(F)(F)F)c1 the results were mIAP inh -187.0, mIAP activ 2.87*, bIAP inhibitor 0.8, hIAP act 1.15, bIAP activator 1 and hIAP inh -15.4.
COc1cc(/C=C2\SC(=S)N(Nc3ccccc3)C2=O)cc(OC)c1OC was read as mIAP inh 40.0*, mIAP activ 0.6, bIAP inhibitor 7.0, hIAP act 0.949, bIAP activator 0.9 and hIAP inh 5.0.
Screening CN(C)CCNC(=S)Nc1ccc(-c2nc3ccccc3[nH]2)cc1 returned mIAP inh -11.9, mIAP activ 1.12, bIAP inhibitor -3.5, hIAP act 0.956, bIAP activator 1 and hIAP inh 4.4.
O=C1C[C@@H](c2ccccc2)Oc2cc(O)cc(O)c21 was read as mIAP inh 5.7, mIAP activ 0.943, hIAP act 0.881 and hIAP inh 11.9.
Screening C#CCOCCOCCOCCNc1nc(N2CCN(C(=O)[C@H](Cc3cc4ccccc4[nH]3)n3cc([C@@H](N)CC(C)C)nn3)CC2)nc(N2CCN(C(=O)[C@H](Cc3cc4ccccc4[nH]3)n3cc([C@@H](N)CC(C)C)nn3)CC2)n1 returned mIAP inh -109.2, mIAP activ 2.09*, bIAP inhibitor -220.4, hIAP act 1.12, bIAP activator 3.2* and hIAP inh -12.1.
CCCOc1ccc(CNC(=S)NCc2ccc(OC(C)C)cc2)cc1 was read as mIAP inh -315.0, mIAP activ 4.15*, bIAP inhibitor -1.7, hIAP act 1.22, bIAP activator 1 and hIAP inh -22.1.
CCN(CC)S(=O)(=O)c1ccc(N2CCN(C)CC2)c(NC(=O)Nc2ccc(C)cc2)c1 was read as mIAP inh -100.7, mIAP activ 2.01*, hIAP act 1.77 and hIAP inh -76.8.
For COC(=O)c1nnn(-c2nonc2N)c1CSc1nc2ccccc2s1 the results were mIAP inh 5.4, mIAP activ 0.946, bIAP inhibitor 0.9, hIAP act 0.903, bIAP activator 1 and hIAP inh 9.7.
Cc1ccc(-n2c(C)cc(/C=N/NC(N)=S)c2C)cc1 was read as mIAP inh 2.0, mIAP activ 0.98, bIAP inhibitor 1.2, hIAP act 1.07, bIAP activator 1 and hIAP inh -7.0.
For Cc1ccc(SCc2nc3ccccc3n2CC(=O)Nc2ccccc2)cc1 the results were mIAP inh -135.8, mIAP activ 2.36*, bIAP inhibitor 0.3, hIAP act 1.03, bIAP activator 1 and hIAP inh -3.0.
Screening CC(=O)NN1C(=O)/C(=C\c2ccccc2)SC1=S returned mIAP inh -2.9, mIAP activ 1.03, bIAP inhibitor 3.6, hIAP act 0.933, bIAP activator 1 and hIAP inh 6.7.
For COc1ccccc1[C@H]1C(c2cccc(C)c2)=NN(c2ccccc2)[C@@H]1CO the results were mIAP inh -74.7 and mIAP activ 1.64.
`CCCc1cnc(N2CCN(C(=O)c3ccccc3)CC2)nc1` gave mIAP inh 4.7, mIAP activ 0.953, hIAP act 1.2 and hIAP inh -19.6.
For COCCNC(=O)/C=C/c1c(Cl)cccc1Cl the results were mIAP inh 5.1, mIAP activ 0.949, bIAP inhibitor 6.8, hIAP act 0.647, bIAP activator 0.9 and hIAP inh 35.3*.
CCOC(=O)Cc1nc2nc(C)cc(C)n2n1 was read as mIAP inh 5.9, mIAP activ 0.941, bIAP inhibitor -8.2, hIAP act 1.04, bIAP activator 1.1 and hIAP inh -4.0.
S=C(NCCc1ccccc1)NC1CCCCCC1 was read as mIAP inh -26.2, mIAP activ 1.26, bIAP inhibitor 49.2, hIAP act 1.01, bIAP activator 0.5 and hIAP inh -0.6.
O=C(O)Cc1ccc(O)c(O)c1 was read as mIAP inh 59.8*, mIAP activ 0.402, hIAP act 0.854 and hIAP inh 14.6.
Screening CC(C)C(C(=O)O)N1C(=O)/C(=C/c2cccn2C)SC1=S (configuration not stated) returned bIAP inhibitor -9.6 and bIAP activator 1.1.
For Cc1ccc(/C=c2\sc3nc(-c4ccccc4Br)nn3c2=O)o1 the results were mIAP inh 49.1*, mIAP activ 0.509, bIAP inhibitor 3.0, hIAP act 0.796, bIAP activator 1 and hIAP inh 20.4.
For O=C(NCc1ccccc1)C(c1ccccc1F)N(C(=O)c1csnn1)C1CCCC1 (configuration not stated) the results were mIAP inh 0.2, mIAP activ 0.998, hIAP act 0.974 and hIAP inh 2.6.
O=C(Nc1cccc(Cl)c1)NC1CC2CCC(C1)N2Cc1ccco1 (configuration not stated) was read as mIAP inh -14.8, mIAP activ 1.15, bIAP inhibitor -2.2, hIAP act 1.15, bIAP activator 1 and hIAP inh -15.3.
For CCOc1ccccc1OCCC(=O)OCC(=O)c1ccc[nH]1 the results were mIAP inh 0.5, mIAP activ 0.995, bIAP inhibitor 1.7, hIAP act 0.959, bIAP activator 1 and hIAP inh 4.1.
Screening COc1cc(OC)c(OC)cc1/C=N/NC(=O)c1cc(-c2cccn2C)n[nH]1 returned mIAP inh 2.7, mIAP activ 0.973, bIAP inhibitor -21.6, hIAP act 0.956, bIAP activator 1.2 and hIAP inh 4.4.
For C[C@@H]1CN([C@@H](C)CO)C(=O)c2cc(NC(=O)Nc3ccc4c(c3)OCO4)ccc2O[C@H]1CN(C)S(=O)(=O)c1ccc(F)cc1 the results were mIAP inh -140.5, mIAP activ 2.4*, hIAP act 0.978 and hIAP inh 2.2.
`CCc1ccc(NC(=O)C2CCN(S(=O)(=O)c3ccc4c(c3)CC(C)N4C(C)=O)CC2)cc1` (configuration not stated) gave mIAP inh -112.6, mIAP activ 2.13*, hIAP act 0.923 and hIAP inh 7.7.

Assay outcomes from PubChem.
